From ChEMBL document CHEMBL2010694, “Indolyl and dihydroindolyl N-glycinamides as potent and in vivo active NPY5 antagonists” (Bioorg Med Chem Lett, 2012)
The source made the active and inactive calls. No cut-off for these calls is given here.

Key:
[1] = Plasma concentration in cPP-induced feeding Sprague-Dawley rat model at 1 mg/kg, po after 1 hr; type: ADME, organism-based; parameters: dose 1 mg/kg, route oral
Summary of the method: (§1)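 Satellite animals from the cPP feeding study dosed orally at 0.1, 1 or 10 mg/kg; plasma (ng/mL) and brain (ng/g) levels measured 1 h after dosing.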

[2] = Absolute oral bioavailability in Sprague-Dawley rat at 2 mg/kg after 24 hrs wash out period by HPLC analysis; type: ADME, organism-based; settings: in vivo
Summary of the method: (§2)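 Male Sprague-Dawley rats (200–250 g), jugular and carotid artery cannulated; compound dissolved in 20% beta cyclodextrin, pH adjusted with methane sulfonic acid. Serial blood sampled at 12 time points over 24 h post dose by automated sampler; plasma from centrifugation analysed by HPLC; PK parameters by non-compartmental analysis of plasma concentration–time profile.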

[3] = biological target: T1, Neuropeptide Y receptor type 5 (Homo sapiens, UniProt Q15761); experiment: Displacement of [125I]peptide YY from human NPY5 receptor
T1 sequence (Q15761 whole entry): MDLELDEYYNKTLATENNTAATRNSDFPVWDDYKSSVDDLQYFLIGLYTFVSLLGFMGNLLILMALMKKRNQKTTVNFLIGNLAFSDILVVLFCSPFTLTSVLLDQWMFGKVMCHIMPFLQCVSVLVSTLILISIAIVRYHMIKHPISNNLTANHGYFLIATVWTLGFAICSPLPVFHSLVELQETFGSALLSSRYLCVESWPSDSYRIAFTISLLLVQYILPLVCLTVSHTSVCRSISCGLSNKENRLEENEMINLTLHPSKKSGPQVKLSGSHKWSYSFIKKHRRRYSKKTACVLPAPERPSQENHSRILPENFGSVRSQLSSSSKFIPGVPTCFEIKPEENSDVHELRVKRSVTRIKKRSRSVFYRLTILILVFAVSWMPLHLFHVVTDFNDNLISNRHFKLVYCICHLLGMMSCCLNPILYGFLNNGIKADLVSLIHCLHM

[4] = Tmax in Sprague-Dawley rat plasma at 2 mg/kg, po and 1 mg/kg, iv after 24 hrs wash out period by HPLC analysis; type: ADME, organism-based; summary of the method: as §2
Rattus norvegicus [5] = experiment: Antiobesity activity in cPP-induced feeding in Sprague-Dawley rat model assessed as reduction in food intake at 0.1 to 10 mg/kg, po measured 1 hr post cpp challenge; type: functional, organism-based
Summary of the method: (§3)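 Rats pretreated orally at 0.1, 1 or 10 mg/kg (vehicle 20% cyclodextrin) 1 h before intracerebroventricular infusion of Y5-selective peptide agonist cPP, 0.6 nmol in normal saline; food intake recorded, n = 7–14 per group.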

Cytochrome P450 2C19 = Cytochrome P450 2C19 (Homo sapiens, UniProt P33261); experiment: Inhibition of CYP2C19; type: ADME
Sequence of Cytochrome P450 2C19 (P33261 whole entry): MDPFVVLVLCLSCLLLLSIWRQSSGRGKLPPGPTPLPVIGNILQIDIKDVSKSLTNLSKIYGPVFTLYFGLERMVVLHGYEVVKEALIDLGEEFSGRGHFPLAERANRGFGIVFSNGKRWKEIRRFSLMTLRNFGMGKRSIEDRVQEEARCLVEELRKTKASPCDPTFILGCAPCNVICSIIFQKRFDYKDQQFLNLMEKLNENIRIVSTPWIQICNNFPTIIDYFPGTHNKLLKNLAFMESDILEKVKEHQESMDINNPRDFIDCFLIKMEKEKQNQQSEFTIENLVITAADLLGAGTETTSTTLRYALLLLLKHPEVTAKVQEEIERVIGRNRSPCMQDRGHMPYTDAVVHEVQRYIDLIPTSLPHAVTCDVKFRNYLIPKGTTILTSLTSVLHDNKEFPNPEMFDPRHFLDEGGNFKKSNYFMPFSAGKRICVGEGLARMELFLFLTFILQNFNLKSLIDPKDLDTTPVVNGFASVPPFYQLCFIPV

[6] = Clearance in Sprague-Dawley rat plasma at 2 mg/kg, po and 1 mg/kg, iv after 24 hrs wash out period by HPLC analysis; type: ADME, organism-based; summary of the method: as §2
[7] = Clearance in Sprague-Dawley rat blood at 2 mg/kg, po and 1 mg/kg, iv after 24 hrs wash out period by HPLC analysis; type: ADME, organism-based; settings: whole blood; summary of the method: as §2
[8] = Protein binding in human; type: ADME, organism-based; settings: plasma, read-out: PB (converted)
[9] = Drug uptake in cPP-induced feeding Sprague-Dawley rat model brain at 0.1 mg/kg, po after 1 hr; type: ADME, organism-based; parameters: dose 0.1 mg/kg, route oral; settings: read-out: Drug uptake; summary of the method: as §1
Cytochrome P450 3A4 = Cytochrome P450 3A4 (Homo sapiens, UniProt P08684); experiment: Inhibition of CYP3A4; type: ADME
Sequence of Cytochrome P450 3A4 (P08684 whole entry): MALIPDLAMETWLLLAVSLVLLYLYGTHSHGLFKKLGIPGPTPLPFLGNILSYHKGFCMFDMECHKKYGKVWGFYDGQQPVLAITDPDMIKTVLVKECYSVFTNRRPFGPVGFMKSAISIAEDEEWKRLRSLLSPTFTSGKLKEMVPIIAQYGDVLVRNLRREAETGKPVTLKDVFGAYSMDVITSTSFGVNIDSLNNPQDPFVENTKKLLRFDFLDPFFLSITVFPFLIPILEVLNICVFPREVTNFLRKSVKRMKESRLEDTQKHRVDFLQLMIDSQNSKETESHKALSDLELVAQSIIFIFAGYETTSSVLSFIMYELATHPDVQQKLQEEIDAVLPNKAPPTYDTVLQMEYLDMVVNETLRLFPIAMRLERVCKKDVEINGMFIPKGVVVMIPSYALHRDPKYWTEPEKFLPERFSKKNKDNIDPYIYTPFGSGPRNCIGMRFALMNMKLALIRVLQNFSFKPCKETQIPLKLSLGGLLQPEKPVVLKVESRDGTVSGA

Liver microsomes = experiment: Intrinsic clearance in rat liver microsomes at 1 uM by LC/MS analysis; type: ADME, Microsome
Summary of the method: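 Compound incubated with human or rat liver microsomes; reaction quenched with acetonitrile, centrifuged, and remaining drug in supernatant measured by LC/MS to estimate T1/2, from which intrinsic clearance was derived.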

Cytochrome P450 2C8 = biological target: T2, Cytochrome P450 2C8 (Homo sapiens, UniProt P10632); experiment: Inhibition of CYP2C8; type: ADME
T2 sequence (P10632 whole entry): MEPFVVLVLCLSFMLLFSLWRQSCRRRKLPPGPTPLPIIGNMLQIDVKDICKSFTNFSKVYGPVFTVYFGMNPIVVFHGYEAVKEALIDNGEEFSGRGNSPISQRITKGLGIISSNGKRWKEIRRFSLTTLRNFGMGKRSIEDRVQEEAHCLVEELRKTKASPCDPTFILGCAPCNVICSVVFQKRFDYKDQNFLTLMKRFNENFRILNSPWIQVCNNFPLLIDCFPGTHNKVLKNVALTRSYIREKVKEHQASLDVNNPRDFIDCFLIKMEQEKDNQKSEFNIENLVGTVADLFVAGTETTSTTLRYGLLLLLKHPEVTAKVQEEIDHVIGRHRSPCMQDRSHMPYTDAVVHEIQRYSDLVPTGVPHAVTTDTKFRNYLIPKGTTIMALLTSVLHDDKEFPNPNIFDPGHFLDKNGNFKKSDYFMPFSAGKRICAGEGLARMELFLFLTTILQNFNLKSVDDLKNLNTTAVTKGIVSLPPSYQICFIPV

[10] = Lipophilicity, log D of the compound at pH 7.4; type: physicochemical; settings: buffer
Plasma = experiment: Plasma concentration in Sprague-Dawley rat at 10 mg/kg, po by LC-MS/MS analysis; type: ADME, organism-based; parameters: dose 10 mg/kg, route oral; settings: in vivo
Summary of the method: (§4)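 Male Sprague-Dawley rats (300–350 g), femoral artery cannulated; single 10 mg/kg oral dose in an appropriate vehicle, N = 3. Blood taken predose, 1, 2 and 4 h; brains then collected and stored at -80 °C. Equal portions of plasma or homogenized brain from the three rats pooled per time point, protein precipitated, quantified by LC/MS/MS.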

[11] = Cmax in Sprague-Dawley rat plasma at 2 mg/kg, po and 1 mg/kg, iv after 24 hrs wash out period by HPLC analysis; type: ADME, organism-based; summary of the method: as §2
Rattus norvegicus [12] = experiment: Antiobesity activity in po dosed cPP-induced feeding Sprague-Dawley rat model assessed as reduction in food intake measured 1 hr post cpp challenge; type: functional; summary of the method: as §3
[13] = Volume of distribution at steady state in Sprague-Dawley rat plasma at 2 mg/kg, po and 1 mg/kg, iv after 24 hrs wash out period by HPLC analysis; type: ADME, organism-based; settings: read-out: Vdss; summary of the method: as §2
[14] = Half life in Sprague-Dawley rat plasma at 2 mg/kg, po and 1 mg/kg, iv after 24 hrs wash out period by HPLC analysis; type: ADME, organism-based; summary of the method: as §2
MDR = experiment: Apparent permeability from apical to basolateral side in MDCK cells expressing MDR; type: ADME, cell-based, Canis lupus familiaris; settings: dog, MDCK-MDR1
Summary of the method: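 Bidirectional permeability (A–B and B–A) across a Pgp-overexpressing mdr-MDCK cell monolayer; efflux ratio derived from the two Papp values, given in 10^-6 cm/s.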

[15] = Plasma concentration in cPP-induced feeding Sprague-Dawley rat model at 10 mg/kg, po after 1 hr; type: ADME, organism-based; parameters: dose 10 mg/kg, route oral; summary of the method: as §1
[16] = Drug uptake in cPP-induced feeding Sprague-Dawley rat model brain at 10 mg/kg, po after 1 hr; type: ADME, organism-based; parameters: dose 10 mg/kg, route oral; settings: read-out: Drug uptake; summary of the method: as §1
[17] = Plasma concentration in Sprague-Dawley rat at 10 mg/kg, po after 1 hr by LC-MS/MS analysis; type: ADME, organism-based; parameters: dose 10 mg/kg, route oral; summary of the method: as §4
[18] = Drug uptake in cPP-induced feeding Sprague-Dawley rat model brain at 1 mg/kg, po after 1 hr; type: ADME, organism-based; parameters: dose 1 mg/kg, route oral; settings: read-out: Drug uptake; summary of the method: as §1

SMILES: CC(C)S(=O)(=O)NC[C@H]1CC[C@H](NC(=O)CN2CCc3cc(Cl)ccc32)CC1
- concentration at 1 h [1]: 516 ng/mL
- bioavailability [2]: 100%
- Ki [3]: 0.5 nM
- Tmax [4]: 0.8 h
- Activity (Rattus norvegicus [5]): Active
- IC50 (Cytochrome P450 2C19): > 40000 nM
- clearance [6]: 25 mL/min/kg
- clearance [7]: 23.3 mL/min/kg
- fraction unbound [8]: 0.009
- concentration at 1 h [9]: 11 ng/g
- IC50 (Cytochrome P450 3A4): 700 nM
- CLH (Liver microsomes): 49 mL/min
- IC50 (Cytochrome P450 2C8): 8200 nM
- logD [10]: 3
- concentration (Plasma): 5.61 µM
- Cmax [11]: 700 ng/mL
- Activity (Rattus norvegicus [12]): Dose-dependent effect
- minimal effective dose (Rattus norvegicus [12]; read-out: MED): < 0.1 mg/kg
- Vd [13]: 1.9 L/kg
- half-life [14]: 4.4 h
- Papp A→B (MDR): 2.31 ×10⁻⁶ cm/s
- concentration at 1 h [15]: 1700 ng/mL
- concentration at 1 h [16]: 151 ng/g
- concentration at 1 h [17]: 5.47 µM
- concentration at 1 h [18]: 104 ng/g
